T1: mouse AA3 (Mus musculus, UniProt Q91XE4)
T1 sequence (Q91XE4 1-318): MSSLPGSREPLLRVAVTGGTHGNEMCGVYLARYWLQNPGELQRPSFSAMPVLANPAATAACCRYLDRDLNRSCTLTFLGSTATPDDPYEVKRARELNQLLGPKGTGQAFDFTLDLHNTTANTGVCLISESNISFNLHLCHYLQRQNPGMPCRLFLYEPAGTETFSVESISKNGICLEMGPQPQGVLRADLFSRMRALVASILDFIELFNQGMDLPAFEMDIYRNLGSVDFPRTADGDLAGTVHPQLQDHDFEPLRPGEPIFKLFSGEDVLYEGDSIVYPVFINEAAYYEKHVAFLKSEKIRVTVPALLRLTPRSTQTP

T2: mouse aminoacylase 3 (mouse, UniProt Q91XE4 1-318)
T2 sequence (looked up): T1 sequence (Q91XE4 1-318)


Key:
[1] = molecular target: T1, mouse AA3; experiment: Inhibition of Co2+-dependent endopeptidase activity of AA3; assay type: biochemical; settings: 1 mg/ml Pefabloc SC
Procedure, shortened: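 Cleavage reaction with N-terminally Strep(II)-tagged mouse AA3 (E. coli-expressed, Streptactin-purified): 3 µM enzyme plus 1 mM peptide or 0.1 mM His-tagged HCV core protein (aa 1–177) in 50 mM Tris-HCl pH 7.5 with 1 mM CoCl2, incubated 18 h at 37°C. Products were diluted to 50 µM peptide, then analysed by reverse-phase HPLC with UV and on-line ionspray triple-quadrupole MS. Cleavage sites were assigned from masses.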

[2] = molecular target: T1, mouse AA3; experiment: Peptide cleavage catalyzed by AA3; assay type: biochemical; settings: 3 μM AA3, 1 mM peptide or 0.1 mM HCVCP, 50 mM Tris-HCl pH 7.5, 1 mM CoCl2, 18 h, 37°C; LC-MS
Procedure, shortened: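 Recombinant mouse AA3 (N-terminal Strep(II) tag, expressed in E. coli, Streptactin-purified) was incubated with N-acetylated or free peptides, or with His-tagged HCV core aa 1–177 (genotype 1). Aliquots were diluted in water to 50 μM peptide, then run by reverse-phase HPLC (0.1% formic acid, 0–100% acetonitrile over 60 min) with UV and triple-quadrupole ESI-MS detection (m/z 300–2000). Cleavage sites were assigned from fragment masses.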

[3] = molecular target: T2, mouse aminoacylase 3; experiment: SPR

| Molecule | Hydrolysis (cleavage) by AA3 [2] | further results |
| --- | --- | --- |
| Cl.NCCc1ccc(S(=O)(=O)F)cc1 [Pefabloc SC] |  | Inhibition of Co2+-dependent endopeptidase activity of AA3 [1]: ~ 50% |
| casein | not hydrolyzed |  |
| insulin B chain: standard protease substrate | not hydrolyzed |  |
| STLPKPQRKTKRNTIRRPQDVKFPGG [HCVCP-long peptide (aa. 2-27)] |  | Kd [3]: 142 ± 11 µM |

— article PMC3483449 (FEBS letters, 2012)
